Key:
[1] = target: Stearoyl-CoA desaturase 1 (Mus musculus) (UniProt P13516); test: Inhibition of SCD1 in mouse liver assessed as conversion of [14C]stearate to [14C]oleate after 60 mins in S9 microsomal fraction
Mus musculus [2] = test: In vivo inhibition of SCD1 in non-fat diet-induced oral dosed C57BL/6J mouse liver assessed as conversion of ratio of [14C]oleate to [14C]stearate after 2 to 3 hrs; assay type: functional; conditions: read-out: ID50 (the source's name)
Summary of the method: (§1)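 C57BL/6J mice on a non-fat diet (n = 2) dosed with inhibitor 2 h or 6 h before [14C]stearate. Mice killed 1 h after the [14C]stearate injection and livers removed. ID50 in mg/kg is the arithmetic mean of at least two experiments.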

Mus musculus [3] = species on record: Mus musculus; test: Toxicity in C57BL/6J mouse assessed as occurance of abnormilities in eyes; assay type: organism-based; conditions: in vivo
Summary of the method: (§2)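 C57BL/6J mice (n = 4) on a non-fat diet received oral doses once daily for 7 days, up to 3 mg/kg. The plasma desaturation index (C18:1/C18:0 ratio) served as the biomarker. Skin and eyes were inspected for abnormalities.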

Mus musculus [4] = test: In vivo inhibition of SCD1 in non-fat diet-induced oral dosed C57BL/6J mouse liver assessed as conversion of ratio of [14C]oleate to [14C]stearate after 6 to 7 hrs; assay type: functional; conditions: read-out: ID50 (the source's name)
Summary of the method: as §1

Mus musculus [5] = test: (§3) Oral bioavailability in C57BL/6J mouse at 20 mg/kg; assay type: ADME, organism-based; conditions: in vivo
Stearoyl-CoA desaturase [6] = target: T1, Stearoyl-CoA desaturase (Homo sapiens, UniProt O00767); test: Inhibition of human SCD1 expressed in human 293A cells assessed as conversion of [14C]stearate to [14C]oleate; assay type: cell-based
T1 sequence (O00767 whole entry): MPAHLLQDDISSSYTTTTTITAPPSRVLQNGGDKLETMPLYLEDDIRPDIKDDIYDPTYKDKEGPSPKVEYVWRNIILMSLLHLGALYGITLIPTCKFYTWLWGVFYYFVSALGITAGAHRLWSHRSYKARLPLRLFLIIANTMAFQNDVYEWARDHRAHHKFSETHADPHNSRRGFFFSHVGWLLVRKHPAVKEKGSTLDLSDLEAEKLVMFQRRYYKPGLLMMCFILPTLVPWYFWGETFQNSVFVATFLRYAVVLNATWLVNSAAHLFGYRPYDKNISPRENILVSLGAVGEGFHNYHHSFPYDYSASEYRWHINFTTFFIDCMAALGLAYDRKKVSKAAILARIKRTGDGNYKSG

[7] = Cmax in C57BL/6J mouse at 20 mg/kg, po; assay type: ADME, organism-based; parameters: dose 20 mg/kg, route oral; conditions: in vivo
Summary of the method: (§4)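 Oral dose of 20 mg/kg in PG/Tween (4/1), given by intubation tube to C57BL/6J mice (n = 3). Plasma sampled up to 8 h after dosing and compound levels measured by LC/MS. Values are arithmetic means of at least two experiments.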

Mus musculus [8] = species on record: Mus musculus; test: Toxicity in C57BL/6J mouse assessed as occurance of abnormilities in skin; assay type: organism-based; conditions: in vivo
Summary of the method: as §2

[9] = Tmax in C57BL/6J mouse at 20 mg/kg, po; assay type: ADME, organism-based; parameters: dose 20 mg/kg, route oral; conditions: in vivo
Summary of the method: as §4

[10] = AUC (0 to8 hrs) in C57BL/6J mouse at 20 mg/kg, po; assay type: ADME, organism-based; parameters: time < 8 hr, dose 20 mg/kg, route oral; conditions: plasma
Summary of the method: as §4

[11] = Half life in C57BL/6J mouse at 20 mg/kg, po; assay type: ADME, organism-based; parameters: dose 20 mg/kg, route oral; conditions: in vivo
Summary of the method: as §4

Mus musculus [12] = test: Reduction of desaturation index, ratio of C18:1 N9(cis)oleate to C18:0 streate in serum of low fat diet fed po dosed C57BL/6J mouse administered as single dose for 7 days measured after seventh dose; assay type: functional; parameters: scale not given: the % may be the effect or the level left; conditions: in the assay text read “non-fat diet” for “low fat diet”
Summary of the method: as §2

[13] = target: Stearoyl-CoA desaturase (Homo sapiens) (UniProt O00767); test: Inhibition of SCD1 in human 293A cells S9 microsomal fraction assessed as conversion of [14C]stearate to [14C]oleate after 60 mins
Stearoyl-CoA desaturase [14] = target: T1, Stearoyl-CoA desaturase; test: Inhibition of SCD1 in human 293A cell microsomal fraction assessed as conversion of [14C]stearate to [14C]oleate after 60 mins at 0.4 uM
Mus musculus [15] = test: In vivo inhibition of SCD1 in db/db mouse liver assessed as conversion of [14C]stearate to [14C]oleate administered through oral gavage; assay type: functional; conditions: read-out: ID50 (the source's name)
[16] = Volume of distribution in C57BL/6J mouse at 5 mg/kg, iv; assay type: ADME, organism-based; parameters: dose 5 mg/kg, route intravenous; conditions: in vivo
Summary of the method: (§5)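 Single iv dose of 5 mg/kg in DMA/Tween80/saline (10/10/80), injected into the tail vein of C57BL/6J mice (n = 2). Plasma collected up to 8 h after dosing and compound measured by LC/MS. Values are arithmetic means of at least two experiments.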

[17] = Clearance in C57BL/6J mouse at 5 mg/kg, iv; assay type: ADME, organism-based; parameters: dose 5 mg/kg, route intravenous; conditions: in vivo
Summary of the method: as §5

[18] = as §3; assay type: ADME, organism-based; conditions: C57BL/6J, in vivo

IC50 [1] [nM]	IC50 (Stearoyl-CoA desaturase [6]) [nM]	IC50 [13] [nM]	Structure (SMILES)	ED50 (Mus musculus [15]) [mg/kg]	also measured
0.06	0.8	0.03	FC(F)(F)c1cccc2c1CCC1(CCN(c3ccc(-c4nnc(Cc5cccnc5)o4)nn3)CC1)O2	–	ED50 (Mus musculus [2]): 0.5 mg/kg; Activity (Mus musculus [3]): Non-toxic; ED50 (Mus musculus [4]): 0.8 mg/kg; F (Mus musculus [5]): Not Active; Cmax [7]: 2600 ng/mL; Activity (Mus musculus [8]): Non-toxic; Tmax [9]: 1 h; AUC(0-t) at 8 h [10]: 7800 ng·h/mL; half-life [11]: 1.4 h; Activity (Mus musculus [12]): 75%
16	35	2	FC(F)(F)c1cccc2c1CCC1(CCN(c3ccc(-c4nnc(CCc5cccnc5)o4)nn3)CC1)O2	–	–
76	–	–	O=C(NCC(O)c1ccccc1)c1ccc(N2CCC3(CC2)Cc2ccccc2CO3)nn1 (stereo not drawn)	–	IC50 (Stearoyl-CoA desaturase [14]): > 400 nM
–	–	–	O=C(NCC(O)c1ccccc1)c1ccc(N2CCC3(CC2)CC(O)c2c(F)cccc2O3)nn1 (stereo not drawn)	7	–
65	38	4	Cn1nc(Cc2cccnc2)nc1-c1ccc(N2CCC3(CCc4c(cccc4C(F)(F)F)O3)CC2)nn1	–	–
–	–	> 10000	O=C(NCC(O)c1ccccc1)c1ccc(N2CCC3(CC2)Oc2ccccc2CC3=O)nn1 (stereo not drawn)	–	–
1	4	0.13	FC(F)(F)c1cccc2c1CCC1(CCN(c3ccc(-c4nnc(Cc5cccnc5)[nH]4)nn3)CC1)O2	–	–
49	560	300	O=C(NCC(O)c1ccccc1)c1ccc(N2CCC3(CC2)Oc2ccccc2CC3O)nn1 (stereo not drawn)	–	–
–	–	–	O=C(NCC(O)c1cccnc1)c1ccc(N2CCC3(CCc4c(F)ccc(F)c4O3)CC2)nn1 (stereo not drawn)	5	–
–	–	–	O=C(NCC(O)c1ccccc1)c1ccc(N2CCC3(CC2)CC(O)c2ccccc2O3)nn1 (stereo not drawn)	15	–
6	7	12	O=C(NCC(O)c1cccnc1)c1ccc(N2CCC3(CCc4c(F)cccc4O3)CC2)nn1 (stereo not drawn)	2	–
–	–	–	O=C(NCC(O)c1cccnc1)c1ccc(N2CCC3(CCc4c(Cl)cccc4O3)CC2)nn1 (stereo not drawn)	3	–
–	–	–	Cc1cccc2c1CCC1(CCN(c3ccc(C(=O)NCC(O)c4cccnc4)nn3)CC1)O2 (stereo not drawn)	4	–
–	–	2000	O=C(NCC(O)c1ccccc1)c1ccc(N2CCC3(CC2)Cc2ccccc2C3=O)nn1 (stereo not drawn)	–	–
–	–	> 1000	O=C(NCC(O)c1ccccc1)c1ccc(N2CCC3(CC2)CC(O)c2cc(F)ccc2O3)nn1 (stereo not drawn)	–	–
–	–	> 1000	COc1cccc2c1C(O)CC1(CCN(c3ccc(C(=O)NCC(O)c4ccccc4)nn3)CC1)O2 (stereo not drawn)	–	–
–	–	–	O=C(NCC(O)c1ccccc1)c1ccc(N2CCC3(CC2)CC(O)c2ccc(F)cc2O3)nn1 (stereo not drawn)	20	–
61	–	790	O=C(NCC(O)c1ccccc1)c1ccc(N2CCC3(C=Cc4ccccc4O3)CC2)nn1 (stereo not drawn)	–	–
> 10000	–	–	O=C(NCC(O)c1ccccc1)c1ccc(N2CCC3(CC2)Oc2ccccc2C3=O)nn1 (stereo not drawn)	–	–
–	–	–	O=C(NCC(O)c1cccnc1)c1ccc(N2CCC3(CCc4c(cccc4C(F)(F)F)O3)CC2)nn1 (stereo not drawn)	0.8	Vd [16]: 1 L/kg; ED50 (Mus musculus [2]): 0.9 mg/kg; clearance [17]: 17 mL/min/kg; ED50 (Mus musculus [4]): 2.5 mg/kg; bioavailability [18]: 67%; Cmax [7]: 3500 ng/mL; Tmax [9]: 1 h; AUC(0-t) at 8 h [10]: 13000 ng·h/mL; half-life [11]: 2 h
> 10000	–	–	FC(F)(F)c1cccc2c1CCC1(CCN(c3ccc(-c4nnc(-c5cccnc5)o4)nn3)CC1)O2	–	–
50	690	250	O=C(NCC(O)c1ccccc1)c1ccc(N2CCC3(CC2)CC(=O)c2ccccc2O3)nn1 (stereo not drawn)	–	–
